In assay [1] the target is T1, M-phase inducer phosphatase 3 (Homo sapiens, UniProt P30307).
T1 sequence (P30307 whole entry): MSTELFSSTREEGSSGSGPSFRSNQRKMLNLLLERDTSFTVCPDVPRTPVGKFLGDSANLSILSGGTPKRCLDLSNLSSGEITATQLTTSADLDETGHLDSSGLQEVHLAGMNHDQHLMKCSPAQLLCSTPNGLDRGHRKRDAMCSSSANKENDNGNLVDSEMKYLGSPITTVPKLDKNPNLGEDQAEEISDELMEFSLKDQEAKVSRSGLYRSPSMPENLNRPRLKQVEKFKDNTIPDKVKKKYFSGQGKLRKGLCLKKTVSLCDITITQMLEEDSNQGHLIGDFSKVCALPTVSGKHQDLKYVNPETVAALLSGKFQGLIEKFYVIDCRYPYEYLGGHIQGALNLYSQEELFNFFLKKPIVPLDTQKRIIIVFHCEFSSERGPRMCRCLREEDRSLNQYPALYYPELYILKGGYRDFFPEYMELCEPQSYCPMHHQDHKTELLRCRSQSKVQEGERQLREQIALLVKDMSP
As to the kind of experiment: Eight point inhibitory concentration against Cell division cycle 25 degree C was determined. An outline of the steps:
(§1)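 Phosphatase activity measured with 3-O-methylfluorescein phosphate at 50 μM (~5 × Km), product formation followed at 477 nm by UV-vis under initial velocity conditions (2–5% turnover) in time-dependent assays. Eight inhibitor concentrations were used, and IC50 was obtained by fitting to a dose–response equation.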

Assay [2] concerns the target T2, M-phase inducer phosphatase 2 (Homo sapiens, UniProt P30305). As to the kind of experiment: Inhibitory constant of compound against Cell division cycle 25B was determined.
The target in assay [3] is T3, M-phase inducer phosphatase 3 (Homo sapiens) (UniProt P30307).
T3 sequence (whole entry): T1 sequence (P30307 whole entry)
As to the kind of experiment: Percent inhibition of cell division cycle 25 degree C at 50 uM. The gist of the method:
(§2)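 Single-point screen at 50 μM inhibitor against Cdc25A, Cdc25B or Cdc25C with 50 μM 3-O-methylfluorescein phosphate, product followed at 477 nm in time-dependent assays. Activity was compared with a simultaneous no-inhibitor control, and selected compounds were run in duplicate (average error ±7%).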

In assay [4] the target is T4, M-phase inducer phosphatase 2 (Homo sapiens) (UniProt P30305).
T4 sequence (whole entry): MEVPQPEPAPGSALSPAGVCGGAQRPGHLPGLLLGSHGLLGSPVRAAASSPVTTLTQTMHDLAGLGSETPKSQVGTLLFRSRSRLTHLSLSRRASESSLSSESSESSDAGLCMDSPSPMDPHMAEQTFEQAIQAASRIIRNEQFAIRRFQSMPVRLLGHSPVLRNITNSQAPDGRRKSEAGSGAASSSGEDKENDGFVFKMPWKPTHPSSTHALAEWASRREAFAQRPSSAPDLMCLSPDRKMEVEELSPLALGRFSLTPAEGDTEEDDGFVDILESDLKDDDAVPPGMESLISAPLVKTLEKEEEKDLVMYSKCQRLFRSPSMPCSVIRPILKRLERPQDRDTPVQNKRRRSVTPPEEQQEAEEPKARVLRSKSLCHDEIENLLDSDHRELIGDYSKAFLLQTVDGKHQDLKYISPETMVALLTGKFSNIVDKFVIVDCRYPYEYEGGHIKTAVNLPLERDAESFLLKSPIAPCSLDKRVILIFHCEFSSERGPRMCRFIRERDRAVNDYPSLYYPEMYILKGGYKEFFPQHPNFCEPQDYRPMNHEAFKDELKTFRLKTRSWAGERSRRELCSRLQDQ
As to the kind of experiment: Percent inhibition of cell division cycle 25B at 50 uM. An outline of the steps:
as §2

Assay [5] concerns the target T5, M-phase inducer phosphatase 1 (Homo sapiens) (UniProt P30304).
T5 sequence (whole entry): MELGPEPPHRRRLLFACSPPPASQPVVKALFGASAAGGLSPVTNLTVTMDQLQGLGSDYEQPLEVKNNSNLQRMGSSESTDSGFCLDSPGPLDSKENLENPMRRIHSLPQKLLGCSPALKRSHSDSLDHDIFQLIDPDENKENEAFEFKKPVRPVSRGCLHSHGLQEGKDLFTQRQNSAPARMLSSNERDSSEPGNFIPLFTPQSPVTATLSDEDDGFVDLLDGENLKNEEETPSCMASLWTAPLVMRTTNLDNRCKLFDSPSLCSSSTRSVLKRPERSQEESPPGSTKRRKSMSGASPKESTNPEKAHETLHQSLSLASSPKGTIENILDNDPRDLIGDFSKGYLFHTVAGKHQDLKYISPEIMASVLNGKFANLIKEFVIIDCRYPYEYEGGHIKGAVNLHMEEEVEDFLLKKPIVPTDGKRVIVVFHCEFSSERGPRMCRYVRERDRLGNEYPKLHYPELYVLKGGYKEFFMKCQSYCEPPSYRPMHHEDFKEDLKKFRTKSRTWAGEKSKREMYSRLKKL
Kind of assay: Percent inhibition of cell division cycle 25A at 50 uM. The gist of the method: as §2

In assay [6] the target is T6, M-phase inducer phosphatase 2 (Homo sapiens, UniProt P30305).
T6 sequence (P30305 whole entry): T4 sequence (whole entry)
As to the kind of experiment: Eight point inhibitory concentration against Cell division cycle 25B was determined. An outline of the steps:
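Cdc25B activity read by UV-vis at 477 nm as product formed from 3-O-methylfluorescein phosphate (mFP) at 50 μM (~5 × Km), time-dependent, initial-velocity conditions (2–5% turnover); eight inhibitor concentrations, IC50 fitted to eq 1. Each reaction compared with a simultaneous no-inhibitor control; selected compounds run in duplicate.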

The target of assay [7] is T7, M-phase inducer phosphatase 1 (Homo sapiens, UniProt P30304).
T7 sequence (P30304 whole entry): T5 sequence (whole entry)
Kind of assay: Eight point inhibitory concentration against Cell division cycle 25A was determined. An outline of the steps:
as §1

Assay [8] concerns the target T6, M-phase inducer phosphatase 2. As to the kind of experiment: Inhibitory constant of compound against Cdc25B phosphatase was determined using mFP as a substrate.
In assay [9] the target is T2, M-phase inducer phosphatase 2. As to the kind of experiment: Inhibitory concentration of compound against mutant WT of Cdc25B phosphatase was determined. The gist of the method: (§3)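 Cdc25B catalytic domain constructs (wild-type, site-directed point mutants, truncated); activity with 3-O-methylfluorescein phosphate at 50 μM (~5 × Km), product read at 477 nm by UV-vis under initial velocity (2–5% turnover); eight inhibitor concentrations, IC50 fitted; values are mean of two determinations.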

In assay [10] the target is M-phase inducer phosphatase 2 (Homo sapiens, UniProt P30305, R496L). Kind of assay: Inhibitory concentration of compound against mutant R482L of Cdc25B phosphatase was determined. The gist of the method:
as §3

Assay [11] deals with M-phase inducer phosphatase 2 (Homo sapiens, UniProt P30305, F489A). As to the kind of experiment: Inhibitory concentration of compound against mutant F475A of Cdc25B phosphatase was determined. The gist of the method: as §3
The target in assay [12] is M-phase inducer phosphatase 2 (Homo sapiens, UniProt P30305, E488Q). Kind of assay: Inhibitory concentration of compound against mutant E474Q of Cdc25B phosphatase was determined. The gist of the method: as §3
The target of assay [13] is T6, M-phase inducer phosphatase 2. Kind of assay: Inhibitory concentration of compound against Cdc25B phosphatase was determined using CDK2-p-TpY/Cyclin A as a substrate. The gist of the method: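 Cdc25B IC50 with Cdk2-pTpY/CycA protein substrate at 300 nM; eight inhibitor concentrations; time-dependent assays; 1 mg/mL BSA carrier added only after TCA quench, not during reaction.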

In assay [14] the target is T2, M-phase inducer phosphatase 2. Kind of assay: Inhibitory concentration of compound against truncated mutant of Cdc25B phosphatase was determined. The gist of the method:
as §3

Assay [15] addresses T3, M-phase inducer phosphatase 3 (Homo sapiens). As to the kind of experiment: Percent inhibition against Cdc25C phosphatase at 50 uM of compound. The gist of the method: as §2
For assay [16], the target named is T6, M-phase inducer phosphatase 2. Kind of assay: Inhibitory constant of compound against Cell division cycle 25B was determined using mFP as a substrate.
Assay [17] shares this target. Kind of assay: Inhibitory concentration of compound against Cell division cycle 25B was determined using CDK2-p-TpY/Cyclin A as a substrate. The gist of the method: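 Cdc25B dephosphorylation of 300 nM Cdk2-pTpY/CycA protein substrate was run in time-dependent assays at eight inhibitor concentrations to give IC50. Reactions were quenched with TCA, and bovine serum albumin carrier (1 mg/mL) was added only after the quench so that it was absent during inhibitor exposure.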

Sequence of M-phase inducer phosphatase 2 (Homo sapiens, UniProt P30305, F489A) (P30305 whole entry F489A): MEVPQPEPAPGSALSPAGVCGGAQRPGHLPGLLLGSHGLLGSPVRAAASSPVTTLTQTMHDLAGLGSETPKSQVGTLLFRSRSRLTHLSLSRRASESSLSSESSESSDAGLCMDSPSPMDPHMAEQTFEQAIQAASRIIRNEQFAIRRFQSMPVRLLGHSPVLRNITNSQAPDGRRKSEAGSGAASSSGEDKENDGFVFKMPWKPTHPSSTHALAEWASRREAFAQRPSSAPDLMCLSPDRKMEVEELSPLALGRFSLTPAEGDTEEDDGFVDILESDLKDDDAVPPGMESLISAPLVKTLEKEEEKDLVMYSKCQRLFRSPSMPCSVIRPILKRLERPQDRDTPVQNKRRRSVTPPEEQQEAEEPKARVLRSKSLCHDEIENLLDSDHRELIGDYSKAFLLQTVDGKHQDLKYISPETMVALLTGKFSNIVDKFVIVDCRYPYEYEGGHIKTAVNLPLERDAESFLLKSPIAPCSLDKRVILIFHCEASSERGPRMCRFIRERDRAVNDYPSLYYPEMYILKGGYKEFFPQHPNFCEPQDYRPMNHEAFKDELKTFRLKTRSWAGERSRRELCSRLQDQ
Sequence of M-phase inducer phosphatase 2 (Homo sapiens, UniProt P30305, E488Q) (P30305 whole entry E488Q): as the sequence (P30305 whole entry F489A) above, with E488Q, A489F counted along it
Sequence of M-phase inducer phosphatase 2 (Homo sapiens, UniProt P30305, R496L) (P30305 whole entry R496L): as the sequence (P30305 whole entry F489A) above, with A489F, R496L counted along it

In the case of `CC(C)=CCC/C(C)=C/CC/C(C)=C/Cc1cccc2c(C3=C(O)C(O)=CC(=O)C3=O)c[nH]c12`, the 50% inhibitory concentration (IC50) – broadly, the midpoint of a concentration-inhibition curve – amounted to 3.5 µM in [1], 2.4 µM in assay [6] and 2.4 µM in assay [7]. Besides, in assay [2], the affinity corresponds to a Ki of 0.64 µM. For the same compound, the inhibition (in general, the change of the read-out against control, counted positive when it falls) in assay [3] came out at 85%; in assay [4] it was 89%; in assay [5] it was 96%.
Consider `O=C1C=C(O)C(=O)C(c2c[nH]c3cccc(Cl)c23)=C1O`, for which the concentration for half-maximal inhibition (IC50) in assay [1] was greater than 50 µM; in assay [6], greater than 50 µM; in assay [7], 28 µM. In addition, the inhibition was 0% in assay [3], 21% in assay [4] and 22% in [5].
Take `O=C1C=C(O)C(=O)C(c2c[nH]c3cc(Cl)ccc23)=C1O`: the values for the IC50 in assay [1], in assay [6] and in [7] were 40 µM, 14 µM and 4.2 µM, respectively. Also, the figures for the inhibition in assay [3], in assay [4] and in [5] were 81%, 92% and 100%, respectively.
On to `O=C1C=C(O)C(=O)C(c2c(C3CC3)[nH]c3ccccc23)=C1O`, for which the IC50 was greater than 50 µM in assay [1], greater than 50 µM in assay [6] and 35 µM in assay [7]. For the same compound, the inhibition in [3] was found to be 0%; in assay [4], 32%; in assay [5], 22%.
As for `O=C1C=C(O)C(=O)C(c2c[nH]c3ccccc23)=C1O`, the concentration for half-maximal inhibition (IC50) was determined as 30 µM in assay [1]; 18 µM in assay [6]; 18 µM in [9]; 73 µM in [10]; 76 µM in assay [11]; 200 µM in [12]. Also, the results for the half-inhibitory concentration (IC50) in assay [13], in [7] and in [14] were greater than 50 µM, 25 µM and 34 µM, respectively. Further, the inhibition in assay [3] is 69%; in assay [4], 75%; in [5], 33%. Moreover, the affinity in assay [8], expressed as Ki, was 13 µM.
Turning to `O=C1C=C(O)C(=O)C(c2c[nH]c3c(Cc4ccccc4)cccc23)=C1O`, the figures for the half-inhibitory concentration (IC50) in assay [1], in assay [6] and in assay [7] were 15 µM, 2.3 µM and 2.3 µM, respectively. For the same compound, the inhibition in assay [3] turned out to be 98%; in [4] it was 97%; in assay [5], 100%.
For `O=C1C=C(O)C(=O)C(c2c[nH]c3c(OCc4ccccc4)cccc23)=C1O`, the IC50 is 6.9 µM in [1], 4.2 µM in assay [6] and 4.2 µM in [7]. Also, the inhibition was 85% in assay [3], 97% in assay [4] and 98% in [5].
In the case of `Cc1ccc2[nH]cc(C3=C(O)C(O)=CC(=O)C3=O)c2c1`, the inhibition worked out at 61% in [4], 55% in assay [15] and 100% in assay [5]. In [7], this compound registered a concentration for half-maximal inhibition (IC50) of 8.1 µM.
In the case of `CC(C)=CCc1c(Cl)cc(Cl)c2c(C3=C(O)C(O)=CC(=O)C3=O)c[nH]c12`, the IC50 was 8.8 µM in assay [1], 2.3 µM in assay [6], 5 µM in assay [7] and 8.6 µM in [17]. Besides, the Ki (commonly a dissociation constant, usually derived from enzyme kinetics or from competition with a known ligand) in assay [16] worked out at 0.43 µM.
Turning to `O=C1/C(=N/CCc2cc(Br)c(O)c(Br)c2)C=C(O)c2cccnc21`, the IC50 in assay [1] was determined as 35 µM; in assay [6] it was 35 µM; in assay [7] it was 15 µM.
For the compound `O=C1C=C(O)C(=O)C(c2c[nH]c3c(-c4ccccc4)cccc23)=C1O`, the figures for the IC50 in [1], in assay [6] and in [7] were 27 µM, 2.5 µM and 2.5 µM, respectively. For the same compound, the inhibition in assay [3] is 91%; in assay [4], 92%; in [5] it was 99%.
For the compound `CCCc1cccc2c(C3=C(O)C(O)=CC(=O)C3=O)c[nH]c12`, the results for the IC50 in assay [1], in assay [6] and in assay [7] were greater than 50 µM, 59 µM and 4.2 µM, respectively. In addition, the results for the inhibition in assay [3], in [4] and in assay [5] were 79%, 23% and 72%, respectively.
As for `CC(C)=CCc1c(Cl)ccc2c(C3=C(O)C(O)=CC(=O)C3=O)c[nH]c12`, the concentration for half-maximal inhibition (IC50) is 11 µM in assay [1], 7.2 µM in assay [6] and 4 µM in assay [7].
As to `O=C1C=C(O)C(=O)C(c2c[nH]c3c2ccc2ccccc23)=C1O`, the IC50 in assay [1] was determined as 15 µM; in [6], 24 µM; in [7], 2.5 µM. Also, the inhibition in assay [3] was 75%; in [4], 79%; in assay [5], 99%.
On to `CC(C)(C)c1cccc2c(C3=C(O)C(O)=CC(=O)C3=O)c[nH]c12`, for which the concentration for half-maximal inhibition (IC50) in [1] is greater than 50 µM; in assay [6] it was 7.2 µM; in [7], 7.2 µM. Besides, the inhibition was 37% in [3], 33% in assay [4] and 93% in assay [5].
With `Cc1ccccc1Cc1cccc2c(C3=C(O)C(O)=CC(=O)C3=O)c[nH]c12`, the figures for the 50% inhibitory concentration (IC50) in assay [1], in [6] and in assay [7] were 3.5 µM, 1 µM and 1 µM, respectively. The inhibition came out at 94% in assay [3], 97% in assay [4] and 100% in [5].
